Source: PubChem
Tb MetRS inh = blocks T. brucei methionyl-tRNA synthetase activity. purified T. brucei MetRS, ATP depletion, Kinase-Glo luminescence. inhibition, % at 11.9 µM. hit rate 0.4% among 360,000;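 active = inhibition above a per-plate cutoff of the control wells' mean inhibition plus 3 SD, cut at about 5.5% in these data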
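Test system: purified T. brucei MetRS enzyme. Also added: ATP, methionine and E. coli bulk tRNA substrates. Compound: 11.9 µM single point. Schedule: 15 min enzyme-compound preincubation, 2 h reaction, 10 min detection, 25 °C. Signal: luciferase luminescence of residual ATP, Kinase-Glo. Evaluation: percent inhibition versus plate control medians. Controls: DMSO wells, low control.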
PREPL inh = inhibits the human prolyl oligopeptidase-like enzyme. Q4J6C6. recombinant PREPL, fluorescence polarization activity-based probe. inhibition, % at 5.96 µM. hit rate 0.68% among 320,000; in the data active = inhibition above about 43%
Neddyl block = blocks human cullin neddylation. P61081+Q13564. TR-FRET cullin neddylation, biochemical. inhibition, % at 25 µM. hit rate 0.58% among 360,000; in the data active = inhibition above about 36%
HNF4A DNA FP = change in binding of human HNF4 alpha to DNA. P41235. HNF4a-FITC DNA binding, fluorescence polarization, 1 h. activity change, % at 10 µM. hit rate 0.3% among 360,000; in the data active = activity change above about 30%, passing the limit was not always enough
Rpn11 inh = blocks the human proteasome subunit Rpn11; AID 588493; O00487; human 26S proteasome, Ub4-pepOG fluorescence polarization; 20S core pre-blocked with epoxomicin; inhibition, % at 20 µM; hit rate 0.59% among 360,000;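 active = inhibition at 20 µM, scaled to each plate's controls, above about 33%, limit read from the data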
CSN deneddyl inh = blocks human CSN-mediated cullin deneddylation. Q92905. Purified CSN, SCF-Nedd8-OG deneddylation, fluorescence polarization. inhibition, % at 12.5 µM. hit rate 0.38% among 360,000. AID 651999;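 active = pattern-corrected inhibition above about 35%, with an unprinted fluorescence ratio check between 0.5 and 1.5, limit read from the data, passing the limit was not always enough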
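Assay system: purified human Csn5 enzyme expressed in HEK293T cells; Input: 0.24 nM Csn5 enzyme, final concentration; Reagent: 10 nM SCFSkp2-Nedd8OG; Compound dosing: 12.5 µM single point; Times: reaction 90 min, room temperature; Technique: fluorescence polarization readout.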
Rpn11 confirm = Rpn11 inhibition confirmation, single concentration; hit rate 29% among 1,900; AID 602318; inhibition, % at 20 µM; shares compounds with Rpn11 inh; purified human 26S proteasome, Ub4-pepOG fluorescence polarization; proteasome pretreated with epoxomicin
MMP-2 counter = MMP-2 (human) inhibition counter-screen | shares compounds with Rpn11 inh | recombinant MMP-2, FRET peptide cleavage fluorescence | inhibition, % at 20 µM | hit rate 4% among 1,900 | AID 602330;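 note: human MMP-2 activated beforehand with APMA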
Thrombin inh = thrombin (bovine) inhibition counter-screen. shares compounds with Rpn11 inh. bovine thrombin cleavage of Ub4-pepOG, fluorescence polarization. inhibition, % at 20 µM. hit rate 13% among 1,900. AID 602333;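 active = mean inhibition at least 40% at 20 µM, or signal 3 deviations below plate average, so some actives read negative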
Target sequence (P00735 whole entry, looked up): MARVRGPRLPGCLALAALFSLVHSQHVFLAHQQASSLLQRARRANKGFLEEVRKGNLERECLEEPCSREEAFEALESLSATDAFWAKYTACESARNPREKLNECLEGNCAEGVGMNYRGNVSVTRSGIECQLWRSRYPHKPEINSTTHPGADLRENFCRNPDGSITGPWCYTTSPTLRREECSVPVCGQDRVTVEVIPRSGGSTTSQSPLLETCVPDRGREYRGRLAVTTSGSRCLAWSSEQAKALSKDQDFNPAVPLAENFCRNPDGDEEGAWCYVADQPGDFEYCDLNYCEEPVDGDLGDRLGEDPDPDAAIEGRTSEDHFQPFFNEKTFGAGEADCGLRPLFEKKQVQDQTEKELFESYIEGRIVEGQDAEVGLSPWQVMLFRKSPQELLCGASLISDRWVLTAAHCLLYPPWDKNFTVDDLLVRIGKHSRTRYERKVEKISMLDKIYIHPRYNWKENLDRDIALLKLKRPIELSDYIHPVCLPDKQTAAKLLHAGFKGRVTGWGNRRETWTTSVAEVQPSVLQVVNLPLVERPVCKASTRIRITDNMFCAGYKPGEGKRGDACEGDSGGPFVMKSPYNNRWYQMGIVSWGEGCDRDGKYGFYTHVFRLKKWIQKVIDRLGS
Hits are given with their value; - = inactive; . = not tested or not shown. Shown are actives, neighbours in structure and some others; about 2.4% of the full set was active somewhere. Cut-off read from the data, not from the text of the source, unless noted: active = inhibition above about 40%; inactive = the rest.

SMILES | Tb MetRS inh | PREPL inh | Neddyl block | HNF4A DNA FP | Rpn11 inh | CSN deneddyl inh | Rpn11 confirm | MMP-2 counter | Thrombin inh
Cc1cc(NC(=O)CSc2nnc(C)n2C)no1 | - | - | - | - | - | - | . | . | .
ON=C(CCc1ccccc1)CCc1ccccc1 | - | . | - | - | - | - | . | . | .
CCN1C(=NCCCOC(C)C)N[C@@H](CCc2ccccc2)[C@H](C(=O)NCCCOC(C)C)[C@H]1C | - | - | - | - | - | - | . | . | .
COc1ccc(CNC(=O)Nc2nnc([C@@H]3C[C@H](O)[C@@H](CO)O3)s2)cc1 | - | . | - | - | - | - | . | . | .
CC1=C2C3OC(=O)C(C)C3CCC2(C)C=C(Br)C1=O (centres undefined) | - | . | - | - | - | - | . | . | .
c1ccc(-c2nc(N3CCCC3)nc3ccccc23)cc1 | - | - | - | - | - | - | . | . | .
CC(C)C(=O)N1CCN(c2nc(-c3ccccc3)c3c(c2C#N)CCCC3)CC1 | - | - | . | - | - | - | . | . | .
COc1cc(/C=C2\SC(=Nc3c(C)n(C)n(-c4ccccc4)c3=O)NC2=O)ccc1O | - | . | - | - | 90.0 | - | - | - | -
COc1ccccc1OCCCOc1ccc([N+](=O)[O-])cc1Cl | - | - | - | - | - | - | . | . | .
CCOC(=O)c1sc(N2C(=O)C(O)=C(C(=O)c3ccco3)C2c2cccc(Cl)c2)nc1C (centres undefined) | - | - | - | - | 55.4 | - | - | - | -
Fc1ccccc1-c1nc(-c2ccncc2)no1 | - | - | - | - | - | - | . | . | .
C=CCn1c2ccccc2c2nnc(SCC(N)=O)nc21 | - | - | - | - | 45.2 | - | - | - | -
COc1ccc(C(=O)Nc2ccc(/C(C)=N/NC(=O)c3ccncc3)cc2)cc1 | - | - | - | - | 84.8 | - | 44.6 | - | -
CCOC(=O)c1ccc(NC(=O)CCC(=O)NCc2ccco2)cc1 | - | - | - | - | - | - | . | . | .
Cc1ccc(OCc2ccc(C(=O)Nc3ccc(C(N)=O)cc3)o2)c([N+](=O)[O-])c1 | - | - | - | - | 134.5 | - | - | - | -
C[C@H]1CCC[C@]2(CC(=O)c3cc(F)ccc3O2)C1 | - | - | - | - | - | - | . | . | .
CC(=O)N(/N=C1\Sc2ccccc2C1=O)c1ccccc1C | - | - | - | - | 38.6 | - | - | - | -
Oc1ccc(N=Nc2nc(-c3ccccc3)c(-c3ccccc3)[nH]2)cc1 | - | - | - | - | 55.2 | - | - | - | -
Cc1ccc(OCC(=O)Nc2sc3c(c2C#N)CC(C)(C)NC3(C)C)cc1 | - | - | - | - | - | - | . | . | .
CCn1c2ccccc2c2cc(/C=N/NC(=O)c3cccc(C)c3)ccc21 | - | - | . | - | 147.3 | 45.3 | - | - | -
CS(=O)(=O)c1ccc(C(=O)OCC(=O)NCc2cccs2)cc1[N+](=O)[O-] | - | - | - | - | 41.0 | - | - | - | -
O=c1c2ccccc2c(C=NCc2ccccn2)c(O)n1-c1ccccc1 | - | - | - | - | 48.8 | - | - | - | -
N#C/C(=C\C1=C(N2CCOCC2)C(=C\c2ccc(Cl)cc2)/CC1)C(=O)Nc1ccccc1F | - | - | - | - | 57.7 | - | 56.4 | - | -
COc1cccc(Nc2ccccc2C(=O)O)c1 | - | - | - | - | - | - | . | . | .
Cc1cc(-c2cc(C(=O)O)c3ccccc3n2)c(C)s1 | - | - | - | - | 36 | - | - | - | -
SMILES | Tb MetRS inh | PREPL inh | Neddyl block | HNF4A DNA FP | Rpn11 inh | CSN deneddyl inh | Rpn11 confirm | MMP-2 counter | Thrombin inh
O=C(Cn1cc(C(=O)COc2ccccc2)c2ccccc21)NCc1ccco1 | - | - | - | - | 38.5 | - | 60.3 | - | -
CCc1ccc(NC(=O)c2ccc(NC3=NC4CS(=O)(=O)CC4S3)cc2)cc1 (centres undefined) | - | - | - | - | - | - | . | . | .
O=C(NCc1ccc2c(c1)OCO2)c1ccc(N2CCCCCC2)c([N+](=O)[O-])c1 | - | - | - | - | - | - | . | . | .
Cc1ccccc1C(=O)N1CCC(C(N)=O)CC1 | - | - | - | - | 35.1 | - | - | - | -
Cc1ccc(/C=C2\SC(=S)N(C3CCS(=O)(=O)C3)C2=O)o1 (centres undefined) | - | - | - | - | 51.1 | - | - | - | -
COc1ccc(-c2cc(C(F)(F)F)n3nc(C(=O)N4CCCCC4)cc3n2)cc1 | - | - | . | - | - | - | . | . | .
COc1ccc(-c2[nH]c(-c3ccc(SC)cc3)nc2SCC(=O)Nc2nccs2)cc1 | - | - | - | - | 70.8 | - | 86.8 | - | 62.7
COc1cc(/C=N/OCC(=O)Nc2cc(C)cc(C)c2)ccc1OCc1ccc(Cl)cc1 | - | - | - | - | 42.1 | - | - | - | -
CC(=O)c1cn(CC(=O)NCc2ccco2)c2ccccc12 | - | - | - | - | - | - | . | . | .
COC(=O)C1=CC(C(=O)c2cccs2)=NN(c2ccc(OC)cc2)C1C(=O)OC (centres undefined) | - | - | - | - | 44.4 | - | - | - | -
CCOC(=O)NN1C(=O)c2ccccc2NC1(C)C | - | - | . | - | - | - | . | . | .
CCC(CC)C(C(=O)NCc1ccccc1)N1CCN(C(=O)C2CCCO2)CC1 (centres undefined) | - | . | - | - | . | - | . | . | .
Nc1cc(C(=O)N2CCN(c3cccc(Cl)c3)CC2)ccc1N1CC2CC(C1)c1cccc(=O)n1C2 (centres undefined) | - | . | - | - | - | - | . | . | .
O=C1NC(=S)NC1=Cc1ccc2c(c1)CCC2 | - | . | - | 39.5 | 46.2 | - | - | - | -
CCOC(=O)C1=C(C)N=c2s/c(=C\c3ccc(OC(C)=O)c(OCC)c3)c(=O)n2C1/C=C/c1ccccc1 (centres undefined) | - | - | - | - | - | - | . | . | .
COC(=O)c1sc(N2C(=O)C(O)=C(C(=O)c3ccc(C)o3)C2c2ccco2)nc1C (centres undefined) | - | - | - | - | - | - | . | . | .
COc1cc(C(=O)NC2CCN(C)CC2)ccc1Nc1ncc2c(n1)N(Cc1ccccc1)CCC(=O)N2C | - | . | - | - | - | - | . | . | .
CCOc1ccc(S(=O)(=O)N(CC(=O)N/N=C/c2ccc(-c3ccc([N+](=O)[O-])cc3)o2)c2ccccc2)cc1 | - | - | - | - | 58 | - | 43 | 74 | -
CCCCOC(=O)Nc1nnc(CCOCC)s1 | - | - | - | - | 33.6 | - | - | - | -
COC(=O)c1cc(NCc2ccccc2F)ccc1N1CCOCC1 | - | - | - | - | - | - | . | . | .
